# Assay results published in publication PMC6424611 (Journal of molecular biology, 2019).
# Where no end group is shown, it is not given here. The star is where a group is joined. Biotin = O=C1N[C@H]2[C@H](CS[C@H]2CCCCC(=O)*)N1; TTDS = NCCCOCCOCCOCCCNC(=O)CCC(=O)*
# Key:
# [1] = biological target: T1, PDZD7-3 PDZ (Homo sapiens, UniProt Q9H5P4); assay: surface plasmon resonance; type: binding; settings: internal standard; biotinylated HPV16 E6 peptide immobilized; steady state
# T1 sequence (Q9H5P4 862-934 limits assumed): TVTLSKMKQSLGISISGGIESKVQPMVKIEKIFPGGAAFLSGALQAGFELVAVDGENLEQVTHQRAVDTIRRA
# In short: (§1)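 Biacore SPR on a CM5 chip. Streptavidin was immobilized by EDC coupling, then biotinylated HPV16 E6 peptide was captured and extensively washed. Tandem Ni/MBP-purified MBP-PDZ domains were then injected. The E6 peptide served as an internal standard.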
# [2] = biological target: T2, MAST1 PDZ (Homo sapiens, UniProt Q9Y2H9); assay: surface plasmon resonance; type: binding; settings: internal standard; biotinylated HPV16 E6 peptide immobilized; steady state
# T2 sequence (Q9Y2H9 967-1055 limits assumed): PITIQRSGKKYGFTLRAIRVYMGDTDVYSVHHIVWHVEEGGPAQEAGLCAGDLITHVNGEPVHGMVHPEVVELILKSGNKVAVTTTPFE
# In short: as §1
# [3] = biological target: T3, SNTG2 PDZ (Homo sapiens, UniProt Q9NY99); assay: surface plasmon resonance; type: binding; settings: internal standard; biotinylated HPV16 E6 peptide immobilized; steady state
# T3 sequence (Q9NY99 73-156 limits assumed): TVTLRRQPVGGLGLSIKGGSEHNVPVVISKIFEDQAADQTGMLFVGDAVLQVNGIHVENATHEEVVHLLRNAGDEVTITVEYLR
# In short: as §1
# [4] = biological target: T4, PARD3B-1 PDZ (Homo sapiens, UniProt Q8TEW8); assay: surface plasmon resonance; type: binding; settings: internal standard; biotinylated HPV16 E6 peptide immobilized; steady state
# T4 sequence (Q8TEW8 201-289 limits assumed): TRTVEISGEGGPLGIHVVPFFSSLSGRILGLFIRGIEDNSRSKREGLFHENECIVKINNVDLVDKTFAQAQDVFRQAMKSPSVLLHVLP
# In short: as §1
# [5] = biological target: T5, GRID2IP-2 PDZ (Homo sapiens, UniProt A4D2P6); assay: surface plasmon resonance; type: binding; settings: internal standard; biotinylated HPV16 E6 peptide immobilized; steady state
# In short: as §1
# [6] = biological target: HTRA1 PDZ (Homo sapiens, UniProt Q92743); assay: surface plasmon resonance; type: binding; settings: internal standard; biotinylated HPV16 E6 peptide immobilized; steady state
# In short: as §1
# [7] = biological target: GORASP2 PDZ; assay: surface plasmon resonance; type: binding, human; settings: internal standard; biotinylated HPV16 E6 peptide immobilized; steady state
# In short: as §1
# [8] = biological target: T6, SNX27 PDZ (Homo sapiens, UniProt Q96L92); assay: surface plasmon resonance; type: binding; settings: internal standard; biotinylated HPV16 E6 peptide immobilized; steady state
# [9] = biological target: GOPC PDZ (Homo sapiens, UniProt Q9HD26); assay: surface plasmon resonance; type: binding; settings: internal standard; biotinylated HPV16 E6 peptide immobilized; steady state
# [10] = tested on: PARD3B; assay: NanoBiT protein-protein interaction assay; type: cell-based, human; settings: RSK1–PARD3B sensor, 20 ng/ml EGF, serum-starved HEK293T, 60 min
# In short: (§2)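 Full-length RSK1 (N-terminal SmBiT) is paired with an N-terminal LgBiT fusion of the partner: ARHGEF12 isoform 2, GOPC isoform 2, PARD3B 1–913, or SYNJ2BP. Sensors are transiently co-expressed in HEK293T cells, which are serum-starved for 20 h from 4 h post-transfection and assayed with Nano-Glo at 24 h. Steady-state signal is referenced to the wild-type pair. For the EGF response (20 ng/ml, 60 min), signal is normalized to initial luminescence and to unstimulated furimazine decay. At least 6 replicates.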
# [11] = tested on: GOPC; assay: NanoBiT protein-protein interaction assay; type: cell-based, human; settings: RSK1–GOPC sensor, 20 ng/ml EGF, serum-starved HEK293T, 60 min
# In short: as §2
# [12] = tested on: SYNJ2BP; assay: NanoBiT protein-protein interaction assay; type: cell-based, human; settings: RSK1–SYNJ2BP sensor, 20 ng/ml EGF, serum-starved HEK293T, 60 min
# In short: as §2
# [13] = tested on: ARHGEF12; assay: NanoBiT protein-protein interaction assay; type: cell-based, human; settings: RSK1–ARHGEF12 sensor, 20 ng/ml EGF, serum-starved HEK293T, 60 min
# In short: as §2
# [14] = tested on: ERK2; assay: NanoBiT protein-protein interaction assay; type: cell-based; settings: RSK1–ERK2 sensor, 20 ng/ml EGF, serum-starved HEK293T, 60 min
# In short: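 Full-length RSK1 carries an N-terminal SmBiT tag, and full-length ERK2 is fused to LgBiT. HEK293T cells (DMEM, 10% FBS) are seeded at 2×10^4/well 24 h before FuGene HD co-transfection, then starved for 20 h in CO2-independent medium from 4 h post-transfection. After 20 ng/ml EGF, Nano-Glo luminescence is followed for 60 min and normalized to initial signal and to furimazine decay in unstimulated cells. At least 6 biological replicates.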
# [15] = tested on: MAGI1; assay: NanoBiT protein-protein interaction assay; type: cell-based, human; settings: RSK1–MAGI1 sensor, 20 ng/ml EGF, serum-starved HEK293T, 60 min
# In short: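 Full-length RSK1 (N-terminal SmBiT) is co-expressed with full-length MAGI1–LgBiT in HEK293T cells by FuGene HD transfection, then serum-starved for 20 h in CO2-independent medium. Cells are read with Nano-Glo 24 h post-transfection. Steady-state luminescence of mutant sensors is referenced to the wild-type pair. For the 20 ng/ml EGF response, signal is followed for 60 min and normalized to initial luminescence and to furimazine decay in unstimulated cells. At least 6 biological replicates.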
# [16] = tested on: first PDZ domain of NHERF (EBP50); assay: holdup assay; type: binding, human
# [17] = tested on: first PDZ domain of Scribble; assay: holdup assay; type: binding, human
# [18] = biological target: T7, ARHGEF12 PDZ (Homo sapiens, UniProt Q9NZN5); assay: holdup assay; type: binding; settings: words
# T7 sequence (Q9NZN5 72-151 limits assumed): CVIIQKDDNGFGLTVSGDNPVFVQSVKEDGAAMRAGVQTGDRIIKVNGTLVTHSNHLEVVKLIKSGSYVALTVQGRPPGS
# In short: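 Automated holdup against N-terminally biotinylated (TTDS linker) RSK1 725–735 peptides, unphosphorylated and phosphorylated, in triplicate. PDZome v2 clones were codon-optimized and expressed in E. coli, with soluble lysate adjusted to ~4 μM. BI is the PDZ fraction depleted from the fluid phase.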
# [19] = biological target: T6, SNX27 PDZ; assay: holdup assay; type: binding; settings: words
# [20] = biological target: T4, PARD3B-1 PDZ; assay: holdup assay; type: binding; settings: words; PARD3B
# In short: (§3)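 Automated holdup in triplicate measured biotinylated (N-terminal TTDS linker) RSK1 725–735 peptides, unphosphorylated or phosphorylated, against E. coli-expressed PDZome v2 domains. Soluble lysate was adjusted to ~4 μM, giving 255 domains for the unphosphorylated and 252 for the phosphorylated peptide. Binding intensity (BI) is the fraction of PDZ depleted from the fluid phase. BI 0.2 was the high-confidence threshold.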
# [21] = biological target: T5, GRID2IP-2 PDZ; assay: holdup assay; type: binding; settings: words; GRID2IP
# In short: as §3
# [22] = tested on: RhoA; assay: G-LISA RhoA activation assay; type: cell-based; settings: ARHGEF12 mutants, n=4
# T5 sequence (A4D2P6 279-356 limits assumed): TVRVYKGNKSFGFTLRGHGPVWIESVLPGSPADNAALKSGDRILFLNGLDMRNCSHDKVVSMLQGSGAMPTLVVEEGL
# HTRA1 PDZ, sequence (Q92743 365-467 limits assumed): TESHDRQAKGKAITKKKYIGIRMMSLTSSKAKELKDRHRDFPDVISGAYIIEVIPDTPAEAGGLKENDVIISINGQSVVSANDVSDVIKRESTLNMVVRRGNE
compound,measurement,setting,value
CC(C)C[C@H](NC(=O)[C@H](CCC(N)=O)NC(=O)[C@@H](NC(=O)[C@H](CCC(=O)O)NC(=O)[C@H](CCCNC(=N)N)NC(=O)[C@H](CCCNC(=N)N)NC(=O)[C@@H](NC(=O)[C@H](CCCNC(=N)N)NC(=O)[C@H](CO)NC(=O)[C@@H](N)CO)[C@@H](C)O)[C@@H](C)O)C(=O)O [HPV16 E6],"KD, SPR, HPV16 E6",[1],no binding
same,"KD, SPR, HPV16 E6",[2],no binding
same,"KD, SPR, HPV16 E6",[3],no binding
same,"KD, SPR, HPV16 E6",[4],no binding
same,"KD, SPR, HPV16 E6",[5],no binding
same,"KD, SPR, HPV16 E6",[6],no binding
same,"KD, SPR, HPV16 E6",[7],no binding
same,"KD, SPR, HPV16 E6",[8],no binding
same,"KD, SPR, HPV16 E6",[9],no binding
"EGF: epidermal growth factor (Sigma-Aldrich), 20 ng/ml (NSDSECPLSHDGYCLHDGVCMYIEALDKYACNCVVGYIGERCQYRDLKWWELR; UniProt P01133 971-1023, looked up)",change in luminescence after EGF,[10],did not show any change
same,change in luminescence after EGF,[11],decrease in luminescence
same,change in luminescence after EGF,[12],increased luminescence
same,change in luminescence after EGF,[13],decrease in luminescence
same,change in luminescence after EGF,[14],time-modulated decrease of the luminescence signal
same,change in luminescence after EGF,[15],decrease in luminescence
RSK1 PBM: PDZ binding motif of the RSK1 C-terminal tail ({Biotin-TTDS}-RRVRKLPSTTL),interaction detected,[16],did not detect any interaction
same,BI,[17],0.17–0.18
same,effect of phosphorylation on binding,[18],mostly eliminated
same,effect of phosphorylation on binding,[19],promoted by phosphorylation
same,affinity to both states of the RSK1 PBM,[20],comparable affinities to both states
same,effect of phosphorylation on binding,[21],mostly eliminated
S1288E: ARHGEF12 mutant mimicking the RSK1 phosphorylation site,decrease of RhoA signal by ARHGEF12 mutation,[22],20%
